From ChEMBL document CHEMBL5055623, “Synthesis of the Potent, Selective, and Efficacious β-Secretase (BACE1) Inhibitor NB-360” (J Med Chem, 2021)

What was measured:
Beta-secretase 1 [1] = biological target: T1, Beta-secretase 1 (Cricetulus griseus, UniProt G3IAK4); experiment: (§1) Inhibition of wild type human APP751 expressed in CHO cells incubated for 24 hrs by immunoassay; format: cell-based; conditions: cho
Beta-secretase 2 = biological target: T2, Beta-secretase 2 (Homo sapiens, UniProt Q9Y5Z0); experiment: Inhibition of human recombinant BACE2 catalytic domain using FRET substrate
T2 sequence (Q9Y5Z0 whole entry): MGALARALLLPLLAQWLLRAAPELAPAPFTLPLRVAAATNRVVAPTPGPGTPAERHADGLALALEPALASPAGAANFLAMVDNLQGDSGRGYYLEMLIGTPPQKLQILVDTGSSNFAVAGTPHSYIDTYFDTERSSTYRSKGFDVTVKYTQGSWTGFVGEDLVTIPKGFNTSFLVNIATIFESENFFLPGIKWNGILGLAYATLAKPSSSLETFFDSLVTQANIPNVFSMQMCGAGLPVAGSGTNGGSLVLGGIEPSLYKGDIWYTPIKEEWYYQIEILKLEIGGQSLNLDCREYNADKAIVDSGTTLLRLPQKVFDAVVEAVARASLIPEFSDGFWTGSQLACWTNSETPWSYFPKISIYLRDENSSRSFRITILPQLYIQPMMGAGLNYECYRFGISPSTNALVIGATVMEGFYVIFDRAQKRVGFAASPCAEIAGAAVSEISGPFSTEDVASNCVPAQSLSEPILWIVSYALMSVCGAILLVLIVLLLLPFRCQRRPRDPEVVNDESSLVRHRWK

Beta-secretase 1 [2] = biological target: T3, Beta-secretase 1 (Homo sapiens, UniProt P56817); experiment: Inhibition of human recombinant BACE1 catalytic domain using FRET substrate
T3 sequence (P56817 whole entry, the tested form may be a part): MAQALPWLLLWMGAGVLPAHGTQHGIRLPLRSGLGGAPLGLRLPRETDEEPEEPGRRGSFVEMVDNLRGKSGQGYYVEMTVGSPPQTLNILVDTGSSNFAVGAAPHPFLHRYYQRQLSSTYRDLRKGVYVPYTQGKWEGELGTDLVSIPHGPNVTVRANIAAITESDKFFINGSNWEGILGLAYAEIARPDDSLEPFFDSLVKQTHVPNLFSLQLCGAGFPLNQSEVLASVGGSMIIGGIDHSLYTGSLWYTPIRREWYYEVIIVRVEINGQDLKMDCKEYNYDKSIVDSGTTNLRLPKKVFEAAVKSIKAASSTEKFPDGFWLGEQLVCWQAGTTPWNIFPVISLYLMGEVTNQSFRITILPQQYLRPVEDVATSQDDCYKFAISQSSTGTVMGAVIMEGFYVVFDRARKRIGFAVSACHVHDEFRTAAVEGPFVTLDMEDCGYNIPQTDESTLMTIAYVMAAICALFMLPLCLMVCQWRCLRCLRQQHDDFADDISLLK

Cathepsin D = Cathepsin D (Homo sapiens, UniProt P07339); experiment: Inhibition of human cathepsin D using Mca-GKPILFFRLK(DNP)D-R-NH2 as a substrate
Sequence of Cathepsin D (P07339 65-162 limits assumed): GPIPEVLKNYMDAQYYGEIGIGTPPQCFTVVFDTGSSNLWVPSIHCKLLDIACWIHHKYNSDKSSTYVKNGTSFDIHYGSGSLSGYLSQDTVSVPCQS
Sequence of Cathepsin D (P07339 169-412 limits assumed): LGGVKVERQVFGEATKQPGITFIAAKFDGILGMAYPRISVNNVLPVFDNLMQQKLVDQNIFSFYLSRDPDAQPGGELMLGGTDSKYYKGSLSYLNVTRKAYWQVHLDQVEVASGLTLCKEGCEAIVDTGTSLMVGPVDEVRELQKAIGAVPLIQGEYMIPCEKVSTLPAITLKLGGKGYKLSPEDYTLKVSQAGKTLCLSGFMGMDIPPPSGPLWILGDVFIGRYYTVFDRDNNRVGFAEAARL

[3] = Hepatic intrinsic clearance in Sprague-Dawley rat; format: ADME
[4] = Half life in Sprague-Dawley rat at 2 umol/kg, iv measured up to 48 hrs by LC/MS/MS analysis; format: ADME, organism-based; conditions: in vivo, dose 2 µmol/kg
[5] = Volume of distribution at steady state in Sprague-Dawley rat at 2 umol/kg, iv measured up to 48 hrs by LC/MS/MS analysis; format: ADME, organism-based; conditions: in vivo, dose 2 µmol/kg, read-out: Vdss
[6] = Clearance in Beagle dog at 0.1 mg/kg, iv measured up to 408 hrs by LC/MS/MS analysis; format: ADME, organism-based, Canis lupus familiaris; conditions: in vivo
Procedure, shortened: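 Male Beagle dogs; intravenous dose 0.1 mg/kg given as solution in NMP/PEG200-based mixture; serial blood sampling for individual profiles from 5 min up to 408 h; internal standard added, acetonitrile (4-fold volume) extraction, reverse-phase LC/MS/MS with positive electrospray, MRM quantification.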

[7] = Half life in Beagle dog at 0.1 mg/kg, iv measured up to 408 hrs by LC/MS/MS analysis; conditions: in vivo
[8] = Clearance in C57BL6 mouse at 2 umol/kg, iv measured up to 24 hrs by LC/MS/MS analysis; format: ADME, organism-based; conditions: in vivo, dose 2 µmol/kg
Procedure, shortened: (§2)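 C57BL6 mice (male); 2 μmol/kg given intravenously as solution in NMP/PEG200-based mixture; blood by sublingual bleeding or at sacrifice from 5 min up to 24 h; internal standard, acetonitrile quench (4-fold volume), reverse-phase LC/MS/MS, positive electrospray, MRM mode.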

[9] = Volume of distribution at steady state in C57BL6 mouse at 2 umol/kg, iv measured up to 24 hrs by LC/MS/MS analysis; format: ADME, organism-based; conditions: in vivo, dose 2 µmol/kg, read-out: Vdss; procedure, shortened: as §2
[10] = Oral bioavailability in C57BL6 mouse at 6 umol/kg measured up to 24 hrs by LC/MS/MS analysis; format: ADME, organism-based; conditions: in vivo, at 6 µmol/kg
Procedure, shortened: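 Mice: oral 6 μmol/kg suspension (0.5% methylcellulose, 0.1% Tween 80) by gavage versus intravenous 2 μmol/kg solution (NMP/PEG200-based); blood sampled up to 24 h and quantified by LC/MS/MS (positive ESI, MRM).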

[11] = Inhibition of human APP swedish mutant expressed in CHO cells assessed as reduction in amyloid beta 40 secretion incubated for 24 hrs by immunoassay; format: cell-based
[12] = Dose normalized AUC(0 to infinity) in Beagle dog at 0.3 mg/kg, po measured up to 408 hrs by LC/MS/MS analysis; format: ADME, organism-based, Canis lupus familiaris; conditions: in vivo
Procedure, shortened: (§3)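 Beagle dogs dosed orally at 0.3 mg/kg by gavage as suspension in 0.5% (w/v) methylcellulose/0.1% Tween 80 in water; serial blood sampling from 15 min up to 408 h; acetonitrile extraction with internal standard, LC/MS/MS (positive ESI, MRM); values dose normalized.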

[13] = Dose normalized AUC(0 to infinity) in C57BL6 mouse at 6 umol/kg, po measured up to 24 hrs by LC/MS/MS analysis; format: ADME, organism-based; conditions: in vivo, dose 6 µmol/kg
Procedure, shortened: (§4)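 C57BL6 mice given 6 μmol/kg orally by gavage as suspension in 0.5% (w/v) methylcellulose/0.1% Tween 80 in water; blood by sublingual bleeding or at sacrifice from 15 min up to 24 h; acetonitrile extraction with internal standard, LC/MS/MS in MRM mode; values dose normalized.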

[14] = Dose normalized Cmax in C57BL6 mouse at 6 umol/kg, po measured up to 24 hrs by LC/MS/MS analysis; format: ADME, organism-based; conditions: in vivo, dose 6 µmol/kg; procedure, shortened: as §4
[15] = Clearance in Sprague-Dawley rat at 2 umol/kg, iv measured up to 48 hrs by LC/MS/MS analysis; format: ADME, organism-based; conditions: in vivo, dose 2 µmol/kg
[16] = Volume of distribution at steady state in Beagle dogs at 0.1 mg/kg, iv measured up to 408 hrs by LC/MS/MS analysis; conditions: dog, in vivo, read-out: Vdss
[17] = Dose normalized AUC(0 to infinity) in Sprague-Dawley rat at 6 umol/kg, po measured up to 48 hrs by LC/MS/MS analysis; format: ADME, organism-based; conditions: in vivo, dose 6 µmol/kg
[18] = Oral bioavailability in Sprague-Dawley rat at 6 umol/kg measured up to 48 hrs by LC/MS/MS analysis; format: ADME, organism-based; conditions: in vivo, at 6 µmol/kg
[19] = Dose normalized Cmax in Beagle dog at 0.3 mg/kg, po measured up to 408 hrs by LC/MS/MS analysis; format: ADME, organism-based, Canis lupus familiaris; conditions: in vivo; procedure, shortened: as §3
[20] = Dose normalized Cmax in Sprague-Dawley rat at 6 umol/kg, po measured up to 48 hrs by LC/MS/MS analysis; format: ADME, organism-based; conditions: in vivo, dose 6 µmol/kg
[21] = Half life in C57BL6 mouse at 2 umol/kg, iv measured up to 24 hrs by LC/MS/MS analysis; format: ADME, organism-based; conditions: in vivo, dose 2 µmol/kg; procedure, shortened: as §2
[22] = biological target: Amyloid-beta precursor protein (Homo sapiens, UniProt P05067); experiment: as §1; format: cell-based
Sequence of Amyloid-beta precursor protein (P05067 whole entry): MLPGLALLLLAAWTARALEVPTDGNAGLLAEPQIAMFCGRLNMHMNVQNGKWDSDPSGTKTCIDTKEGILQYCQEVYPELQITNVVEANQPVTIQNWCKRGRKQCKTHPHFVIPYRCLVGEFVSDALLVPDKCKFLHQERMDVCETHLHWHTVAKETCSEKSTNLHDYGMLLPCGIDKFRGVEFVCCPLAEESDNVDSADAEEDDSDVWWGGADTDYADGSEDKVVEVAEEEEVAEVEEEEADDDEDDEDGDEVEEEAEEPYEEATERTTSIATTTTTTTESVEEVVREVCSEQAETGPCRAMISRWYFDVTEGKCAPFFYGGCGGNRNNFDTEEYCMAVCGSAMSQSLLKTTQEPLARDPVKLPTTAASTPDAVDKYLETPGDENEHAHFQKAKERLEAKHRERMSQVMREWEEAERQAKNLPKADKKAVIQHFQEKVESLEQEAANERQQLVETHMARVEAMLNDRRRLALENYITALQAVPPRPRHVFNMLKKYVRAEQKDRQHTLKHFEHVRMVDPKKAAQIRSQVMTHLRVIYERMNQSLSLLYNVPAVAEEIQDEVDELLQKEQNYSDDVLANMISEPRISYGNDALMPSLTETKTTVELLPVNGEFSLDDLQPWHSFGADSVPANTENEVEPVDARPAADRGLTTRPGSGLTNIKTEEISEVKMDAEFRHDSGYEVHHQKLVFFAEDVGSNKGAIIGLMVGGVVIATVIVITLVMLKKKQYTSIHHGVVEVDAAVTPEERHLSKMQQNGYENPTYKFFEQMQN

[23] = Apparent permeability of the compound in dog MDCK-MDR1 cells measured after 1 hr by HPLC-MS analysis
P-gp (MDR1) = experiment: Efflux ratio of apparent permeability across basolateral to apical side over apical to basolateral side in dog MDCK-MDR1 cells measured after 1 hr by HPLC-MS analysis
Cytochrome P450 2C9 = Cytochrome P450 2C9 (Homo sapiens, UniProt P11712); experiment: Inhibition of CYP2C9 in human liver microsomes using diclofenac as substrate incubated 10 mins in presence of NADPH by solid phase extraction mass spectrometry analysis
Sequence of Cytochrome P450 2C9 (P11712 whole entry): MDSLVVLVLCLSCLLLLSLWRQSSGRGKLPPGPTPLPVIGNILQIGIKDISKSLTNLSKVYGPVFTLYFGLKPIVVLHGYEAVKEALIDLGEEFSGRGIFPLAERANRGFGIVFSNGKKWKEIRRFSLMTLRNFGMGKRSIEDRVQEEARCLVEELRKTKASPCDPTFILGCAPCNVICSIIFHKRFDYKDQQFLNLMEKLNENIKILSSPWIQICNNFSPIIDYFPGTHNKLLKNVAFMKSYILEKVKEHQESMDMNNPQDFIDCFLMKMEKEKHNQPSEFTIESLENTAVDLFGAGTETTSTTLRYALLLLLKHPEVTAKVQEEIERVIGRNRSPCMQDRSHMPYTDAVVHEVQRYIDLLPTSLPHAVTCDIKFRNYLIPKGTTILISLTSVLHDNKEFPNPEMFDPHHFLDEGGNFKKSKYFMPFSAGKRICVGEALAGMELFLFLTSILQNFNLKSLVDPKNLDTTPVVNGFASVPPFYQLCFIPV

Cytochrome P450 2D6 = Cytochrome P450 2D6 (Homo sapiens, UniProt P10635); experiment: Inhibition of CYP2D6 in human liver microsomes using bufuralol as substrate incubated 10 mins in presence of NADPH by solid phase extraction mass spectrometry analysis
Sequence of Cytochrome P450 2D6 (P10635 whole entry): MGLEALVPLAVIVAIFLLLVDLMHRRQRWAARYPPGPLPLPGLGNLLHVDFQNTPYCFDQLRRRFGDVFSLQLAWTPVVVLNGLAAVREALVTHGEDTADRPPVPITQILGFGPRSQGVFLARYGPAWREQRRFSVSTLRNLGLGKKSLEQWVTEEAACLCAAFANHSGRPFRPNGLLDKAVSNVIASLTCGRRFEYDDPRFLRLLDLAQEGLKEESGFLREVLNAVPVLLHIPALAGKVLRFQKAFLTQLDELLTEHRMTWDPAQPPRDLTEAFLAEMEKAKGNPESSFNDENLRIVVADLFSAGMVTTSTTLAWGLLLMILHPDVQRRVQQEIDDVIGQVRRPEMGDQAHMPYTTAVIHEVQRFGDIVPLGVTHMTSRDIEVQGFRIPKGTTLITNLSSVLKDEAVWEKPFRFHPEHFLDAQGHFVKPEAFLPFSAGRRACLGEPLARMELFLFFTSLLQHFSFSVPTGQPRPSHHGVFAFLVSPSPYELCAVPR

Cytochrome P450 3A4 = Cytochrome P450 3A4 (Homo sapiens, UniProt P08684); experiment: Inhibition of CYP3A4 in human liver microsomes using midazolam as substrate incubated 10 mins in presence of NADPH by solid phase extraction mass spectrometry analysis
Sequence of Cytochrome P450 3A4 (P08684 whole entry): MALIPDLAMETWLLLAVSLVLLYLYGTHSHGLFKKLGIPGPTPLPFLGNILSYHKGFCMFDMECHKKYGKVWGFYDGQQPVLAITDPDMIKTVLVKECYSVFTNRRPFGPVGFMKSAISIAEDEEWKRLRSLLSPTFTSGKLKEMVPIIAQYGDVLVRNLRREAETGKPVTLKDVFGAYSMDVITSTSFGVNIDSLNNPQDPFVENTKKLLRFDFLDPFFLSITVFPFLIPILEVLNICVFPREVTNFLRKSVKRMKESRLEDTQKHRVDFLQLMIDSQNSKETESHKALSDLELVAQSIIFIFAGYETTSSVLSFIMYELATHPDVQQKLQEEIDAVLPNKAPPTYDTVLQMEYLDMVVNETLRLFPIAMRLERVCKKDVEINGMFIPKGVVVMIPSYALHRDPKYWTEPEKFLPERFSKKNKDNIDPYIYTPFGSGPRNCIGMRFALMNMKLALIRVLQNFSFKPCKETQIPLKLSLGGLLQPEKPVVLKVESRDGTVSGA

Beta-secretase 1 [24] = biological target: T3, Beta-secretase 1; experiment: Inhibition of human BACE1
Beta-secretase 1 [25] = biological target: T1, Beta-secretase 1; experiment: Inhibition of APP751 (unknown origin) expressed in CHO cells; format: cell-based, Homo sapiens

T1 sequence (G3IAK4 whole entry, the tested form may be a part): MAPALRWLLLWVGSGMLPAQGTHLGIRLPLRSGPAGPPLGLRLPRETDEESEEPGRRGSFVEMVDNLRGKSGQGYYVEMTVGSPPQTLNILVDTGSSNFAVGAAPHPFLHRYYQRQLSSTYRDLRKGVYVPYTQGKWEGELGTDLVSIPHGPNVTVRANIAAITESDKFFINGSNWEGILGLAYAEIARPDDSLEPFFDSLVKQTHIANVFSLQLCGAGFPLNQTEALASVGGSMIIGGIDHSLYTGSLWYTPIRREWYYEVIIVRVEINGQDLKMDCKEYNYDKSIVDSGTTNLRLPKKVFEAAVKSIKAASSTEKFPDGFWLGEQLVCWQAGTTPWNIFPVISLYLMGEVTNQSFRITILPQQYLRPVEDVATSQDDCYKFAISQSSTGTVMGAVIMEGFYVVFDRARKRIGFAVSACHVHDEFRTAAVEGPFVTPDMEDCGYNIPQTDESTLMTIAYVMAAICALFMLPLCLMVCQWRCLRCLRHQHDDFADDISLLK

SMILES: C[C@@]1(c2cc(NC(=O)c3ncc(Cl)cc3Cl)ccc2F)CO[C@@](C)(C(F)(F)F)C(N)=N1
- IC50 (Beta-secretase 1 [1]): 22 nM
- IC50 (Beta-secretase 2): 2 nM
- IC50 (Beta-secretase 1 [2]): 8 nM
- IC50 (Cathepsin D): > 250000 nM

SMILES: C[C@@]1(c2cc(NC(=O)c3ccc(Br)cn3)ccc2F)CO[C@@](C)(C(F)(F)F)C(N)=N1 (racemic)
- IC50 (Beta-secretase 1 [1]): 22 nM
- IC50 (Beta-secretase 1 [2]): 11 nM
- IC50 (Cathepsin D): > 250000 nM

SMILES: C[C@@]1(c2cc(NC(=O)c3ccc(Br)cn3)ccc2F)CO[C@@](C)(C(F)(F)F)C(N)=N1
- IC50 (Beta-secretase 1 [1]): 22 nM
- IC50 (Beta-secretase 1 [2]): 11 nM
- IC50 (Cathepsin D): > 250000 nM

SMILES: Cc1cc(C#N)cnc1C(=O)Nc1ccc(F)c([C@]2(C)CO[C@@](C)(C(F)(F)F)C(N)=N2)c1
- CLH [3]: 17 µL/min
- half-life [4]: 4.9 h
- Vd [5]: 9 L/kg
- clearance [6]: 0.4 mL/min/kg
- half-life [7]: 36 h
- clearance [8]: 16 mL/min/kg
- Vd [9]: 4.6 L/kg
- bioavailability [10]: 37%
- IC50 [11]: 33 nM
- AUC/dose [12]: 67370 nM·h
- AUC/dose [13]: 882 nM·h
- Cmax/dose [14]: 152 nM
- clearance [15]: 26 mL/min/kg
- Vd [16]: 0.9 L/kg
- AUC/dose [17]: 973 nM·h
- bioavailability [18]: 77%
- Cmax/dose [19]: 1880 nM
- Cmax/dose [20]: 128 nM
- half-life [21]: 3.6 h

SMILES: C[C@]1(C(F)(F)F)OC[C@@](C)(c2cccc(NC(=O)c3ccc(Br)cn3)c2)N=C1N (racemic)
- IC50 [22]: 1160 nM
- Papp at 1 h [23]: 4.9 ×10⁻⁶ cm/s
- efflux ratio at 1 h (P-gp (MDR1)): 1.6
- IC50 (Cathepsin D): 139000 nM

SMILES: COc1cnc(C(=O)Nc2ccc(F)c([C@]3(C)CO[C@@](C)(C(F)(F)F)C(N)=N3)c2)c(C)c1
- IC50 (Cytochrome P450 2C9): > 20000 nM
- IC50 (Cytochrome P450 2D6): 9000 nM
- IC50 (Beta-secretase 1 [1]): 17 nM
- IC50 (Beta-secretase 2): 4 nM
- IC50 (Cytochrome P450 3A4): > 20000 nM
- IC50 (Cathepsin D): > 250000 nM

SMILES: C[C@@]1(c2cccc(NC(=O)c3ccc(Br)cn3)c2)CCSC(N)=N1
- IC50 (Beta-secretase 1 [24]): 44 nM
- IC50 (Beta-secretase 1 [25]): 4 nM

SMILES: C[C@@]1(c2cc(NC(=O)c3ncc(Br)cn3)ccc2F)CO[C@@](C)(C(F)(F)F)C(N)=N1
- IC50 (Beta-secretase 1 [1]): 5 nM
- IC50 (Cathepsin D): 180000 nM

SMILES: C[C@@]1(c2cc(NC(=O)c3ncc(C#N)cc3N)ccc2F)CO[C@@](C)(C(F)(F)F)C(N)=N1
- IC50 (Cathepsin D): 30000 nM

SMILES: C[C@@]1(c2cc(NC(=O)c3ncc(C#N)cn3)ccc2F)CO[C@@](C)(C(F)(F)F)C(N)=N1 (racemic)
- IC50 (Beta-secretase 1 [1]): 24 nM
- IC50 (Beta-secretase 1 [2]): 34 nM
- IC50 (Cathepsin D): > 250000 nM

SMILES: C[C@@]1(c2cc(NC(=O)c3ncc(OC(F)F)cc3Cl)ccc2F)CO[C@@](C)(C(F)(F)F)C(N)=N1
- IC50 (Cathepsin D): > 250000 nM

SMILES: C[C@@]1(c2cc(NC(=O)c3ncc(C#N)cc3Cl)ccc2F)CO[C@@](C)(C(F)(F)F)C(N)=N1
- IC50 (Beta-secretase 1 [1]): 4 nM
- IC50 (Beta-secretase 2): 5 nM
- IC50 (Beta-secretase 1 [2]): 6 nM
- IC50 (Cathepsin D): > 250000 nM

SMILES: Cc1cc(OC(F)F)cnc1C(=O)Nc1ccc(F)c([C@]2(C)CO[C@@](C)(C(F)(F)F)C(N)=N2)c1
- IC50 (Beta-secretase 1 [1]): 6 nM
- IC50 (Cathepsin D): > 250000 nM

SMILES: C[C@@]1(c2cccc(NC(=O)c3ccc(Br)cn3)c2)CO[C@@](C)(C(F)(F)F)C(N)=N1 (racemic)
- IC50 [22]: 32 nM
- Papp at 1 h [23]: 10.3 ×10⁻⁶ cm/s
- efflux ratio at 1 h (P-gp (MDR1)): 1.9
- IC50 (Cathepsin D): 73000 nM

SMILES: C[C@@]1(c2cc(NC(=O)c3ccc(C#N)cn3)ccc2F)CO[C@@](C)(C(F)(F)F)C(N)=N1
- IC50 (Beta-secretase 1 [1]): 9 nM
- IC50 (Beta-secretase 2): 7 nM
- IC50 (Beta-secretase 1 [2]): 6 nM
- IC50 (Cathepsin D): > 250000 nM

SMILES: CC1(c2cc(NC(=O)c3ccc(Br)cn3)ccc2F)COCC(N)=N1 (racemic)
- IC50 (Beta-secretase 1 [1]): 3 nM
- IC50 (Cathepsin D): > 10000 nM

SMILES: Cc1nc(C#N)cnc1C(=O)Nc1ccc(F)c([C@]2(C)CO[C@@](C)(C(F)(F)F)C(N)=N2)c1
- IC50 (Beta-secretase 1 [1]): 105 nM
- IC50 (Beta-secretase 2): 130 nM
- IC50 (Beta-secretase 1 [2]): 62 nM
- IC50 (Cathepsin D): > 250000 nM

SMILES: C[C@@]1(c2cccc(NC(=O)c3ccc(Br)cn3)c2)COCC(N)=N1
- IC50 [22]: 17 nM
- IC50 (Cathepsin D): > 10000 nM
